Experimental data: publication PMC10692362 (Acta Pharmaceutica Sinica. B, 2023)
Changes are numbered by the printed parent chain. Where “and” joins values, the source holds several entries; their conditions need not be identical. Equal values may be shown once. Read-outs that look alike come from different tables or passages of the source.

Assays:
T-47D^Y537S cells = assay: Cell viability assay; type: cell-based, human; details: 72 h, read-out: T-47D^Y537S IC50
T-47D cells = assay: Cell viability assay; type: cell-based, human; details: 72 h, read-out: T-47D IC50
T-47D^D538G cells = assay: Cell viability assay; type: cell-based, human; details: 72 h, read-out: T-47D^D538G IC50
ERβ = ERβ (Homo sapiens, UniProt Q92731); assay: ER transcriptional activity; type: cell-based; details: for Antagonist mode ERβ Eff (%E2): with 10 nmol/L 17β-estradiol; for Agonist mode ERβ Eff (%E2): control as 0%, 10 nmol/L E2 as 100%
ERβ, sequence (Q92731 whole entry): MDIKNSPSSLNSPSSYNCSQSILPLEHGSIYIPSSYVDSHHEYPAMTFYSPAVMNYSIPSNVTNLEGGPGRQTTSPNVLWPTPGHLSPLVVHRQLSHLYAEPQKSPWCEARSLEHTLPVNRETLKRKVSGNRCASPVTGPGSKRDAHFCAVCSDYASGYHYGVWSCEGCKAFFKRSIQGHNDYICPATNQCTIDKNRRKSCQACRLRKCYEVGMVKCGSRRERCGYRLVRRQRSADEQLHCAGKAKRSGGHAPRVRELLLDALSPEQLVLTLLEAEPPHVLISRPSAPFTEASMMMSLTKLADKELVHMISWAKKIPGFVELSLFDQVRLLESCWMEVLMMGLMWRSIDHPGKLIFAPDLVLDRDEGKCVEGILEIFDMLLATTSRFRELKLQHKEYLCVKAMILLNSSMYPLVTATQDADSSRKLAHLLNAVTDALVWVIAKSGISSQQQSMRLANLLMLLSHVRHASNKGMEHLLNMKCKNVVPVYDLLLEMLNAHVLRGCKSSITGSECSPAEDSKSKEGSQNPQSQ

MCF-7 cells = assay: Cell viability assay; type: cell-based, human; details: read-out: MCF-7 IC50
LCC-2 cells = assay: Cell viability assay on tamoxifen-resistant LCC-2 cells; type: cell-based; details: Homo sapiens, LCC2, read-out: LCC-2 IC50
MCF-7 tumor xenograft = MCF-7 tumor xenograft model in BALB/c nude mice; type: in vivo; details: Day 32
Outline: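 Female BALB/c nude mice (15–18 g, 5 weeks old) received 1 × 10⁷ MCF-7 cells in 100 μL PBS into the right axillary mammary fat pad. Tumour volume (W² × L × 0.5) and body weight were measured every 2 days. Mice were sacrificed on Day 33. Tumours were assessed by IHC (Ki-67, ERα) and ERα Western blot.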

ERα C530S mutant = target: T1, ERα C530S mutant (Homo sapiens, UniProt P03372, C530S); assay: Transcriptional activity; type: cell-based; details: HEK-293T^C530S cells, compared with wild type
T1 sequence (P03372 1-595 C530S): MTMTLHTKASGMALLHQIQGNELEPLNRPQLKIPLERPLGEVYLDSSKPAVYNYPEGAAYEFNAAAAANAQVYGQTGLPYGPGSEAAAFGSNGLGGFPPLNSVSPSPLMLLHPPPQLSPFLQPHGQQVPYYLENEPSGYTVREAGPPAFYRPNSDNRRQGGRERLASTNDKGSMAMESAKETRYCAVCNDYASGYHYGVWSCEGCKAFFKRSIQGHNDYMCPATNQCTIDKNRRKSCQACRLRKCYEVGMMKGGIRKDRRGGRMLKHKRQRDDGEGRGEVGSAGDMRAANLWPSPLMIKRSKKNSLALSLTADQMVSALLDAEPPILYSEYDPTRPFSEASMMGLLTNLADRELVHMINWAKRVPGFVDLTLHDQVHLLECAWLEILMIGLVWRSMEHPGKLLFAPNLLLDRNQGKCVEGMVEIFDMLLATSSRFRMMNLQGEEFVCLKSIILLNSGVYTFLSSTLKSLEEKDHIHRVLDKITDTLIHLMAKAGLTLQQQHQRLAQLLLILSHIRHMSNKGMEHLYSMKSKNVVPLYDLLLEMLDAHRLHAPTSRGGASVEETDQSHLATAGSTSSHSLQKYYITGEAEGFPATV

ERα [1] = target: T2, ERα (Homo sapiens, UniProt P03372); assay: cell-based; type: cell-based; details: for Agonist mode ERα Eff (%E2): control as 0%, 10 nmol/L E2 as 100%
T2 sequence (P03372 1-595): T1 sequence (P03372 1-595 C530S) with S530C

MCF-10A cells = type: cell-based, human; details: TI = IC50 MCF-10A / IC50 MCF-7
ERα [2] = target: T2, ERα; assay: Immunoblot analysis of ERα degradation in MCF-7 cells; type: cell-based; details: MCF-7 cells; for ERα degradation (immunoblot): 1 or 5 μmol/L
human ERα LBD = target: T3, human ERα LBD (Homo sapiens, UniProt P03372); assay: Competitive fluorescence polarization binding assay, ERα; details: for RBA ERα: IC50 estradiol/IC50 compound × 100, estradiol = 100%; for α/β ratio: ratio of RBA ERα to RBA ERβ
T3 sequence (P03372 311-547 limits assumed): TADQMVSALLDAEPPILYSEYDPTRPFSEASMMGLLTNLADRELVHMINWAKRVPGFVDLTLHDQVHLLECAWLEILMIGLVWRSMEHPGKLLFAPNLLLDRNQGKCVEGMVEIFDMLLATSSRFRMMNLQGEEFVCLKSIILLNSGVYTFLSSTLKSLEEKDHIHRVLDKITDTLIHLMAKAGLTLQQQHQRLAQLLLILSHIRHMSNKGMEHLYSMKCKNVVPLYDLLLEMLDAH

human ERβ LBD = human ERβ LBD (Homo sapiens, UniProt Q92731); assay: Competitive fluorescence polarization binding assay, ERβ; details: for RBA ERβ: IC50 estradiol/IC50 compound × 100, estradiol = 100%
human ERβ LBD, sequence (Q92731 264-498 limits assumed): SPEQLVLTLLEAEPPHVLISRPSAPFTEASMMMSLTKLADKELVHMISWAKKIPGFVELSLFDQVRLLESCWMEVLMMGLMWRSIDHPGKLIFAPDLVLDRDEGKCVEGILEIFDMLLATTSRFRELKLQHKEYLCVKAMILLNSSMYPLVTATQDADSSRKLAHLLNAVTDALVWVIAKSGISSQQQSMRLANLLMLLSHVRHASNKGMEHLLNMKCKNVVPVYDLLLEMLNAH

Compound | IC50 (T-47D^Y537S cells; Homo sapiens) [nM] | IC50 (T-47D cells; Homo sapiens, T47D) [nM] | IC50 (T-47D^D538G cells; Homo sapiens) [nM] | Antagonist mode ERβ Eff (%E2) (ERβ) | IC50 (MCF-7 cells; Homo sapiens, MCF7, 72 h) [nM] | IC50 (LCC-2 cells) [nM] | Antagonist mode ERα Eff (%E2) (ERα [1]; with 10 nmol/L 17β-estradiol) | ERα degradation (immunoblot) (ERα [2]) | Ki (human ERα LBD) [nM] | RBA ERα (human ERα LBD) | α/β ratio (human ERα LBD) | Ki (human ERβ LBD) [nM] | RBA ERβ (human ERβ LBD) [%] | also measured
CC/C(=C(\c1ccc(O)cc1)c1ccc(OCCN(C)C)cc1)c1ccccc1 [Compound 4-OHT, 4-hydroxytamoxifen, reference compound] | 8900 ± 280 | 1950 ± 200 | 9130 ± 600 | 11 ± 3 | 670 ± 80 | 22200 ± 1930 | – | – | – | – | – | – | – | –
C[C@]12CC[C@@H]3c4ccc(O)cc4C[C@@H](CCCCCCCCC[S+]([O-])CCCC(F)(F)C(F)(F)F)[C@H]3[C@@H]1CC[C@@H]2O (stereo partly shown) [Ful, Fulvestrant, reference compound] | 2220 ± 170 | 1760 ± 60 | 3920 ± 220 | 73 ± 1 | 140 ± 50 | 11000 ± 450 | 80 ± 2 | – | – | – | – | – | – | TGI (tumor growth inhibition) (MCF-7 tumor xenograft; 2 mg/kg ip every other day): 79%; Effect of C530S mutation on antagonistic activity (ERα C530S mutant): unaffected by this mutation
CC/C(=C(\c1ccccc1)c1ccc(OCCN(C)C)cc1)c1ccccc1 [tamoxifen, reference compound] | – | – | – | – | – | – | – | – | – | – | – | – | – | TGI (tumor growth inhibition) (MCF-7 tumor xenograft; 4 mg/kg ip every other day): 87%
CCN(c1ccc(O)cc1)S(=O)(=O)C1CC2OC1C(c1ccc(O)cc1)=C2c1ccc(NC(=O)C=C(C)C)cc1 (stereo not shown) [Compound 29i, N-(4-(5-(N-Ethyl-N-(4-hydroxyphenyl)sulfamoyl)-3-(4-hydroxyphenyl)-7-oxabicyclo[2.2.1]hept-2-en-2-yl)phenyl)-3-methylbut-2-enamide] | 1890 ± 170 | 3490 ± 60 | 4250 ± 190 | 78 ± 2 | 71 ± 27 | 4070 ± 130 | 62 ± 5 | effective in inducing ERα degradation | 0.09 | 29.85 ± 1.09% | 5.83 | 1.3 | 5.12 ± 0.39 | TI (therapeutic index) (MCF-10A cells): 122.82; IC50 (ERβ): 1020 nM; Agonist mode ERβ Eff (%E2) (ERβ): 34 ± 2 %E2; ERα degradation (immunoblot) at 1 μmol/L (ERα [2]): efficient ability to degrade ERα; IC50 (ERα [1]): 66 nM; Agonist mode ERα Eff (%E2) (ERα [1]): 15 ± 2 %E2
COc1ccc(N(CC(F)(F)F)S(=O)(=O)C2CC3OC2C(c2ccc(O)cc2)=C3c2ccc(NC(=O)C=C(C)C)cc2)cc1 (stereo not shown) [Compound 29f, N-(4-(3-(4-Hydroxyphenyl)-5-(N-(4-methoxyphenyl)-N-(2,2,2-trifluoroethyl)sulfamoyl)-7-oxabicyclo[2.2.1]hept-2-en-2-yl)phenyl)-3-methylbut-2-enamide] | > 31000 | 8580 ± 360 | 8530 ± 470 | 13 ± 1 | 94 ± 1 | 15100 ± 1370 | 35 ± 2 | effective in inducing ERα degradation | – | 14.48 ± 0.65% | 8.83 | – | 1.64 ± 0.45 | TI (therapeutic index) (MCF-10A cells): 54.89; Agonist mode ERβ Eff (%E2) (ERβ): 9 ± 2 %E2; ERα degradation (immunoblot) at 1 μmol/L (ERα [2]): efficient ability to degrade ERα; Ki (human ERα LBD; read-out: Ki ERα): 0.19 nM; Ki (human ERβ LBD; read-out: Ki ERβ): 4.07 nM; Agonist mode ERα Eff (%E2) (ERα [1]): 65 ± 5 %E2; EC50 (ERα [1]; read-out: Agonist mode ERα EC50, HEK-293T luciferase): 4910 nM; IC50 (ERα [1]; read-out: Antagonist mode ERα IC50, with 10 nmol/L 17β-estradiol): 210 nM
CC(C)CC(=O)Nc1ccc(C2=C(c3ccc(O)cc3)[C@H]3O[C@@H]2CC3S(=O)(=O)N(CC(F)(F)F)c2ccc(O)cc2)cc1 (mixture of isomers) [Compound 29k, N-(4-((1R,4R)-3-(4-Hydroxyphenyl)-5-(N-(4-hydroxyphenyl)-N-(2,2,2-trifluoroethyl)sulfamoyl)-7-oxabicyclo[2.2.1]hept-2-en-2-yl)phenyl)-3-methylbutanamide] | > 31000 | > 31000 | > 31000 | – | 1060 ± 190 | – | – | impaired degradation ability | 1.15 | 2.41 ± 0.21% | 1.66 | 4.6 | 1.45 ± 0.12 | –
CCN(c1ccc(OC)cc1)S(=O)(=O)C1CC2OC1C(c1ccc(O)cc1)=C2c1ccc(NC(=O)C=C(C)C)cc1 (stereo not shown) [Compound 29j, N-(4-(5-(N-Ethyl-N-(4-methoxyphenyl)sulfamoyl)-3-(4-hydroxyphenyl)-7-oxabicyclo[2.2.1]hept-2-en-2-yl)phenyl)-3-methylbut-2-enamide] | 12700 ± 530 | 7920 ± 190 | 8250 ± 450 | – | 290 ± 30 | – | – | effective in inducing ERα degradation | 0.63 | 4.36 ± 0.33% | 8.55 | 13.1 | 0.51 ± 0.09 | –
CC(C)=CC(=O)Nc1ccc(C2=C(c3ccc(O)cc3)C3OC2CC3S(=O)(=O)N(CC(F)(F)F)c2cccc(O)c2)cc1 (stereo not shown) [Compound 29h, N-(4-(3-(4-Hydroxyphenyl)-5-(N-(3-hydroxyphenyl)-N-(2,2,2-trifluoroethyl)sulfamoyl)-7-oxabicyclo[2.2.1]hept-2-en-2-yl)phenyl)-3-methylbut-2-enamide] | 2990 ± 220 | 3920 ± 10 | 2840 ± 140 | – | 980 ± 350 | – | – | effective in inducing ERα degradation | 0.35 | 7.89 ± 0.11% | 17.93 | 15.2 | 0.44 ± 0.02 | –
CC(C)=CC(=O)Nc1ccc(C2=C(c3ccc(O)cc3)C3CC(S(=O)(=O)N(CC(F)(F)F)c4ccc(O)cc4)C2O3)cc1 (stereo not shown) [29c′] | – | – | – | – | – | – | – | impaired degradation ability | – | 15.12% and 15.12 ± 0.31% | 7.37 | – | 2.05 ± 0.45 | IC50 (T-47D^Y537S cells; cell viability): 4050 ± 270 nM; IC50 (T-47D cells; cell viability): 5520 ± 270 nM; IC50 (T-47D^D538G cells; cell viability): 5000 ± 360 nM; IC50 (MCF-7 cells; cell viability, 72 h): 950 ± 110 nM; Ki (human ERα LBD; read-out: Ki ERα): 0.18 nM; Ki (human ERβ LBD; read-out: Ki ERβ): 3.25 nM
CC(C)=CC(=O)Nc1ccc(OS(=O)(=O)C2CC3OC2C(c2ccc(O)cc2)=C3c2ccc(O)cc2)cc1 (stereo not shown) [Compound 26c, 4-(3-Methylbut-2-enamido)phenyl-5,6-bis(4-hydroxyphenyl)-7-oxabicyclo[2.2.1]hept-5-ene-2-sulfonate] | 12000 ± 400 | 15800 ± 680 | 8750 ± 250 | – | 3160 ± 630 | – | – | – | 0.84 | 3.28 ± 0.17% | 2.50 | 5.09 | 1.31 ± 0.66 | –
